Assay outcomes: PubChem BioAssay, Broad Institute
Shown are actives, neighbours in structure and some others; about 2.6% of the full set was active somewhere.
MITF TRPM1 HTS: MITF TRPM1 promoter activation in melanoma cells | SK-MEL-5 TRPM1-promoter luciferase, 24 h; % of positive control, neutral wells = 0 | activation, % at 12.5 µM | actives 0.75% (n = 300,000) | AID 588334;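 active = mean activation of at least 80% with every replicate also reaching 80%; inconclusive = mean reaches 80% but some replicate falls short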
Xi reactivation: activators of X-chromosome reactivation in mouse fibroblasts | XiGFP mouse fibroblasts, % GFP-positive cells imaging, 3 d; cells co-treated with 5-aza-dC sensitizer; scaled so ellipticine positive control = 100% | activation, % at 7.58 µM | actives 0.055% (n = 360,000) | AID 743238;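 active = mean normalized replicate activation at least 10% and every replicate at or above 10%; inconclusive = only one of the two criteria met; inactive = mean below 10% and not all replicates reach 10%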
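Material: XiGFP fibroblasts, SV40-immortalized. Buffer or medium: DMEM plus 5-aza-dC sensitizer. Compound: single concentration per compound, delivered by pin transfer. Times: 3 days compound exposure. Controls: ellipticine 6 µM.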
esBAF inh: inhibitors of esBAF chromatin remodeling in mouse ES cells; Bmi1-luciferase knock-in reporter, 24 h; 100% = twice the neutral-well signal; reporter increase, % at 12.5 µM; actives 2% (n = 350,000); AID 602393; in the data active = activation above about 40%; inconclusive = no clear call, values can overlap the other calls;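 note: a rise in the Bmi1 reporter signal indicates esBAF inhibition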
Wnt act: activators of Wnt/beta-catenin signaling | Wnt/beta-catenin reporter cell assay, activator, plate reader | activation, % at 9.35 µM | actives 1.2% (n = 300,000) | AID 743398; in the data active = activation above about 30%, passing the limit was not always enough; inconclusive = no clear call, values can overlap the other calls
Vif inh: HIV Vif inhibition; HEK293T cells, Vif self-association by quenched fluorescence, imaging, 24 h; actives 0.35% (n = 340,000); inhibition, % at 7.49 µM; in the data active = inhibition above about 50%, passing the limit was not always enough; inconclusive = no clear call, values can overlap the other calls; inactive = below about 31%
Large screens that a line does not name were inactive; ! = not active in a repeat.

O=C(C[C@H]1CC[C@@H](NC(=O)c2ccncc2)[C@H](CO)O1)NCCc1ccncc1	none (no result: MITF TRPM1 HTS, Wnt act, Vif inh)
COc1cc(O)cc2occ(-c3ccc(O)cc3)c(=O)c12	none (no result: Xi reactivation)
O=C(CN1CCOCC1)OCCCC1CCCCC1	Vif inh 54 (no result: Xi reactivation)
Cn1c(=O)c(C(=O)NCC2CCCO2)c(O)c2ccccc21 (centres undefined)	esBAF inh inconclusive, Wnt act 39.2 (no result: Xi reactivation)
Cc1ccnc(NC(=O)c2cccc(S(=O)(=O)N3CCOCC3)c2)c1	esBAF inh 50.2
N=C1C(c2nc3ccccc3s2)=C(O)CN1Cc1ccccc1	esBAF inh 48 (no result: Xi reactivation, Wnt act)
CC(C)NC(=O)N(C)C[C@@H]1Oc2cc(-c3cncnc3)ccc2S(=O)(=O)N([C@H](C)CO)C[C@@H]1C	none (no result: MITF TRPM1 HTS, Wnt act, Vif inh)
CCn1c(SCC(=O)Nc2ccc3c(c2)oc2ccccc23)nnc1-c1ccc(N)cc1	none (no result: Xi reactivation)
Cc1cc(F)ccc1-c1cc(C(=O)NC2CCCCC2)[nH]n1	esBAF inh 61.8 (no result: MITF TRPM1 HTS)
c1ccc(COc2ccc(Nc3ncnc4nc[nH]c34)cc2)cc1	MITF TRPM1 HTS 82
C(=NOCCc1ccccc1)c1cccnc1	MITF TRPM1 HTS 87, esBAF inh 51
Cc1ccc(NC(=S)NCCc2ccccc2)nc1	MITF TRPM1 HTS 84 (no result: esBAF inh)
Cc1ccc(-c2cc(C(=O)NC3CCCC3)no2)cc1	MITF TRPM1 HTS 125.0
CN(C)/C=C1\C(=O)N(c2ccc([N+](=O)[O-])cc2)N=C1c1ccccc1	esBAF inh 53 (no result: Xi reactivation, Wnt act)
COc1cccc(-c2nnc(-c3ccc(C(F)(F)F)cc3)o2)c1OC	esBAF inh 53 (no result: MITF TRPM1 HTS, Xi reactivation, Wnt act)
CCn1c2ccccc2c2nc3ccccc3nc21	none (no result: MITF TRPM1 HTS, Xi reactivation, Wnt act)
O=C(Nc1ccccn1)c1ccc(Cl)c(S(=O)(=O)N2CCCC2)c1	esBAF inh 56 (no result: Vif inh)
O=C(Nc1cccc(-c2nc3ccccc3o2)c1)c1cccnc1	none (no result: esBAF inh)
Nc1ccc(C(=O)OCc2nc3ccccc3[nH]2)cc1	esBAF inh 54.6 (no result: Xi reactivation, Wnt act)
Nc1nc(Nc2ccccc2Br)nc(C(F)(F)F)n1	none
O=C(O)c1ccc(NCc2cccnc2)cc1	esBAF inh 97, Wnt act 46 (no result: Xi reactivation)
COc1ccccc1NC(=O)c1oc2ccccc2c1C	esBAF inh 47 (no result: MITF TRPM1 HTS, Wnt act, Vif inh)
C=C(C(=O)c1ccccc1)C(C)C(=C)C(=O)c1ccccc1	Vif inh 66.8 (no result: esBAF inh)
C[C@@H]1CCCCO[C@@H](CN(C)C)[C@H](C)CN([C@H](C)CO)C(=O)c2cc(NC(=O)c3ccncc3)ccc2O1	none (no result: MITF TRPM1 HTS, Wnt act, Vif inh)
C[C@H](CO)N1C[C@H](C)[C@@H](CN(C)Cc2cccnc2)Oc2ncc(C#CCc3ccccc3)cc2C1=O	none (no result: MITF TRPM1 HTS, Wnt act, Vif inh)
C/C=C/c1ccc2c(c1)O[C@H](CN(C)Cc1cccc(F)c1)[C@H](C)CN([C@@H](C)CO)S2(=O)=O	none (no result: MITF TRPM1 HTS, Wnt act, Vif inh)
c1ccc2oc(SCc3nc4ccccc4s3)nc2c1	none (no result: Xi reactivation, esBAF inh, Wnt act)
COc1ccccc1CNC(=O)c1cc(-c2ccccc2)nn1Cc1cc(C)no1	none
CCOc1ccc(-c2cn(-c3ccc(OC)cc3)c(SC)n2)cc1	MITF TRPM1 HTS inconclusive, esBAF inh 65 (no result: Wnt act)
CC(=O)Nc1ccc(-c2nnc(SCC(=O)Nc3ccc4c(c3)oc3ccccc34)n2C)cc1	esBAF inh 53 (no result: MITF TRPM1 HTS, Xi reactivation)
COc1ccccc1N1CCN(CC(=O)c2ccc(F)cc2)CC1	esBAF inh 42 (no result: MITF TRPM1 HTS)
CCN(CC(=O)Nc1ccc2c(c1)OCCO2)C(=O)COc1cc(C)ccc1Cl	none
CCCCSc1nnc(-c2ccccc2N)c(=O)[nH]1	esBAF inh 97 (no result: Xi reactivation)
CCCn1c(C)cc(C(=O)CN2C(=O)NC3(CCCCCC3)C2=O)c1C	esBAF inh 54 (no result: MITF TRPM1 HTS)
COc1ccc(S(=O)(=O)N(C)C[C@@H]2Oc3cc(C4=CCCC4)ccc3S(=O)(=O)N([C@H](C)CO)C[C@@H]2C)cc1	none (no result: MITF TRPM1 HTS, Wnt act, Vif inh)
COc1cc(/C=C(\C#N)C(=O)Nc2cccc(C(=O)O)c2)ccc1OCc1ccc(Cl)cc1	Wnt act 34.5
NC(=O)c1ccsc1NC(=O)c1cc(=O)c2ccccc2o1	MITF TRPM1 HTS 130, esBAF inh inconclusive
O=C(CSc1nc2ccc(Cl)cc2[nH]1)c1cccs1	esBAF inh inconclusive, Wnt act 37
COc1cccc(S(=O)(=O)N(C)C[C@@H]2Oc3ncc(C#Cc4ccc(F)cc4)cc3C(=O)N([C@H](C)CO)C[C@@H]2C)c1	none (no result: MITF TRPM1 HTS, Wnt act, Vif inh)
O=C(NCC(=O)N1CCCCC1)c1sc2ccccc2c1Cl	MITF TRPM1 HTS 114, Wnt act 45
Cc1ccc(/C=C/C(=O)NCCCc2ccccc2)cc1	none (no result: esBAF inh)
CC(=O)Oc1cc2c(cc1OC(C)=O)C(=O)CCCC2	Vif inh 57.2 (no result: MITF TRPM1 HTS)
Cc1ccc(-c2nnc(-c3cc(C)on3)o2)cc1	Wnt act 49.1
CC(C)C#Cc1cnc2c(c1)C(=O)N([C@@H](C)CO)C[C@@H](C)[C@H](CN(C)C(=O)Cc1ccncc1)O2	none (no result: MITF TRPM1 HTS, Wnt act, Vif inh)
CNC[C@H]1Oc2ccc(NC(=O)Nc3cccc4ccccc34)cc2CC(=O)N([C@@H](C)CO)C[C@H]1C	none (no result: MITF TRPM1 HTS, Wnt act, Vif inh)
C/C(NC(=O)c1cccc(F)c1)=C1/C(=O)C[C@@H]2[C@H]1C2(C)C	MITF TRPM1 HTS 109, esBAF inh 65 (no result: Xi reactivation, Wnt act)
COc1cc(OC)cc(C(=O)Nc2ccc3c(c2)OCCO3)c1	esBAF inh 41.8 (no result: MITF TRPM1 HTS)
C[C@@H]1CCCCO[C@H](CN(C)C(=O)Nc2ccc(F)cc2)[C@H](C)CN([C@H](C)CO)C(=O)c2cc(NC(=O)c3ccncc3)ccc2O1	none (no result: MITF TRPM1 HTS, Wnt act, Vif inh)
CC(=O)c1cccc(NC(=O)Nc2ccccc2)c1	none
OCc1c(OCc2cccc(F)c2)ccc2ccccc12	esBAF inh 63
CO[C@@H]1CN(C)C(=O)c2ccc(NC(=O)c3ccccc3)cc2OC[C@H](C)N(CC2CC2)C[C@H]1C	none (no result: MITF TRPM1 HTS, Wnt act, Vif inh)
CCC(=O)N/C(N)=N/c1nc(C)c2cc(OC)ccc2n1	esBAF inh 55 (no result: Xi reactivation, Wnt act)
COc1cccc(-c2ncc3ccccc3c2COC(=O)N2CCOCC2)c1	esBAF inh 53 (no result: Vif inh)
Cn1c(=NC(=O)C(C)(C)C)sc2cccc(F)c21	none
NC(=O)c1c(NC(=O)c2ccccc2C(=O)O)sc2c1CCCC2	none
O=C(C1COc2ccccc2O1)N1CCc2ccccc2C1 (centres undefined)	esBAF inh 47 (no result: MITF TRPM1 HTS, Xi reactivation, Wnt act)
CSc1nc(N)n2nc(-c3ccc(Cl)cc3)cc2n1	esBAF inh inconclusive, Wnt act 49 (no result: MITF TRPM1 HTS, Vif inh)
C[C@H]1CCCCO[C@H](CN(C)C(=O)Nc2cccc3ccccc23)[C@@H](C)CN([C@@H](C)CO)C(=O)c2cc(NC(=O)Nc3ccc4c(c3)OCO4)ccc2O1	none (no result: MITF TRPM1 HTS, Wnt act, Vif inh)
Cc1ccc(C(=O)NCCc2ccccc2)cc1S(=O)(=O)N1CCOCC1	esBAF inh 68
Fc1ccccc1CSc1nnc(-c2ccccc2)o1	MITF TRPM1 HTS 103, Wnt act 68 (no result: Xi reactivation)
CC(=O)N(C)C[C@@H]1Oc2ccccc2C(=O)N(C)C[C@H]1C	none (no result: MITF TRPM1 HTS, esBAF inh, Wnt act, Vif inh)
COc1ccc(OCc2cc(C(=O)N3CCCC(CO)C3)no2)c2ccccc12 (centres undefined)	Wnt act 33 (no result: esBAF inh)
